Assay results: ChEMBL document CHEMBL3627607, “A Novel Pyrazolopyridine with in Vivo Activity in Plasmodium berghei- and Plasmodium falciparum-Infected Mouse Models from Structure-Activity Relationship Studies around the Core of Recently Identified Antimalarial Imidazopyridazines” (J Med Chem, 2015)
Calls of active or inactive are those of the source. The rule behind the calls is not given here.

Experiments:
[1] = Metabolic stability of the compound in mouse liver microsomes assessed as compound remaining at 0.1 uM after 30 mins by LC-MS/MS analysis; format: ADME; conditions: 0.5 h
[2] = Drug level in mouse blood at 50 mg/kg, po after 4 hrs; format: ADME, organism-based; conditions: read-out: Drug uptake
How it was run: (§1)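 Snapshot whole-blood levels of parent and its sulfone metabolite at 1, 4 and 24 h after the first 50 mg/kg oral dose. Samples came from the P. berghei-infected efficacy mice, dosed in HPMC suspension vehicle.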

[3] = Oral bioavailability in rat at 15 mg/kg; format: ADME, organism-based; conditions: in vivo
[4] = test system: Plasmodium falciparum; assay: Antiplasmodial activity against drug sensitive Plasmodium falciparum NF54 infected in human erythrocytes after 48 hrs by [3H]-hypoxanthine incorporation assay; format: functional, organism-based
[5] = test system: Liver microsome; assay: Metabolic stability of the compound in rat liver microsomes assessed as compound remaining at 0.1 uM after 30 mins by LC-MS/MS analysis; format: ADME; conditions: 0.5 h
[6] = target: Voltage-gated inwardly rectifying potassium channel KCNH2 (Homo sapiens, UniProt Q12809); assay: Inhibition of human ERG potassium channel by ionworks patch-clamp electrophysiology assay
[7] = Plasma clearance in rat at 5 mg/kg, iv; format: ADME, organism-based
[8] = Drug level in mouse blood at 50 mg/kg, po after 24 hrs; format: ADME, organism-based; conditions: blood, read-out: Drug uptake; how it was run: as §1
[9] = test system: Plasmodium berghei; assay: Antiplasmodial activity against Plasmodium berghei ANKA expressing GFP infected in mouse assessed as means survival days at 50 mg/kg, po qd for 4 days; format: functional
How it was run: (§2)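 Mice (n = 3) infected with GFP-transfected P. berghei ANKA. Compounds dissolved or suspended in HPMC vehicle (0.5% w/v hydroxypropylmethylcellulose, 0.5% v/v benzyl alcohol, 0.4% v/v Tween 80, 0.9% w/v NaCl in water). Dosed orally 4, 24, 48 and 72 h after infection. Parasitemia read by flow cytometry (detection limit 0.1%). Survival recorded as mean survival time in days.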

[10] = Selectivity index, ratio of IC50 for African green monkey VERO cells to IC50 for Plasmodium falciparum NF54; format: toxicity, cell-based; conditions: read-out: Ratio IC50
[11] = test system: Plasmodium berghei; assay: Antiplasmodial activity against sporozoite stage of Plasmodium berghei expressing luciferase infected in human HepG2-A16-CD81EGFP cells preincubated with cells for 18 hrs followed by protozoal infection measured after 48 hrs by bioluminescence assay; format: functional, organism-based
How it was run: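 HepG2 cells were pretreated 18 h with compound, then infected with freshly dissected luciferase-expressing P. berghei sporozoites. After a further 48 h with compound, viability of exoerythrocytic forms and of HepG2 host cells was read by bioluminescence.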

[12] = Half life in rat at 15 mg/kg, po; format: ADME, organism-based; conditions: in vivo
[13] = Drug level in mouse blood at 50 mg/kg, po after 1 hr; format: ADME, organism-based; conditions: read-out: Drug uptake; how it was run: as §1
[14] = Half life in rat at 5 mg/kg, iv; format: ADME, organism-based; conditions: in vivo
[15] = test system: Liver microsome; assay: Metabolic stability of the compound in human liver microsomes assessed as compound remaining at 0.1 uM after 30 mins by LC-MS/MS analysis; format: ADME; conditions: 0.5 h
[16] = Volume of distribution in rat at 5 mg/kg, iv; format: ADME, organism-based; conditions: in vivo
[17] = Selectivity index, ratio of IC50 for African green monkey VERO cells to IC50 for multidrug resistant Plasmodium falciparum K1; format: toxicity, cell-based; conditions: read-out: Ratio IC50
[18] = test system: Plasmodium berghei; assay: Antiplasmodial activity against Plasmodium berghei ANKA expressing GFP infected in mouse assessed as reduction of parasitemia level at 50 mg/kg, po qd for 4 days measured on day 4 post last dose by flow cytometric analysis relative to control; format: functional; set-up: scale not given: the % may be the effect or the level left
How it was run: (§3)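 Mice (n = 3) infected with GFP-transfected P. berghei ANKA. Test agents were suspended in HPMC vehicle (0.5% w/v hydroxypropylmethylcellulose, 0.5% v/v benzyl alcohol, 0.4% v/v Tween 80, 0.9% w/v NaCl in water). Dosed orally at 4, 24, 48 and 72 h post-infection. Parasitemia read by flow cytometry on day 4 (96 h), detection limit 0.1%. Activity = control-minus-treated mean % parasitemia, relative to control.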

[19] = Selectivity index, ratio of IC50 for CHO cells to IC50 for Plasmodium falciparum NF54; format: toxicity, cell-based; conditions: hamster, read-out: Ratio IC50
[20] = Selectivity index, ratio of IC50 for CHO cells to IC50 for multidrug resistant Plasmodium falciparum K1; format: toxicity, cell-based; conditions: hamster, read-out: Ratio IC50
[21] = test system: Plasmodium falciparum; assay: Antiplasmodial activity against multidrug resistant Plasmodium falciparum K1 infected in human erythrocytes after 48 hrs by [3H]-hypoxanthine incorporation assay; format: functional, organism-based
[22] = Solubility of the compound in 0.01M HCl at pH 2 by Nephelometric analysis; format: physicochemical; conditions: buffer
[23] = test system: Plasmodium berghei; assay: Antiplasmodial activity against Plasmodium berghei ANKA expressing GFP infected in mouse assessed as mouse cured from disease at 50 mg/kg, po qd for 4 days; format: functional, organism-based
[24] = test system: Plasmodium berghei; assay: Antiplasmodial activity against Plasmodium berghei ANKA expressing GFP infected in mouse assessed as means survival days at 10 mg/kg, po qd for 4 days; format: functional; how it was run: as §2
[25] = test system: Plasmodium berghei; assay: Antiplasmodial activity against Plasmodium berghei ANKA expressing GFP infected in mouse assessed as reduction of parasitemia level at 3 mg/kg, po qd for 4 days measured on day 4 post last dose by flow cytometric analysis relative to control; format: functional; set-up: scale not given: the % may be the effect or the level left; how it was run: as §3
[26] = test system: Plasmodium berghei; assay: Antiplasmodial activity against Plasmodium berghei ANKA expressing GFP infected in mouse assessed as means survival days at 3 mg/kg, po qd for 4 days; format: functional; how it was run: as §2
[27] = test system: Plasmodium berghei; assay: Antiplasmodial activity against Plasmodium berghei ANKA expressing GFP infected in mouse assessed as reduction of parasitemia level at 10 mg/kg, po qd for 4 days measured on day 4 post last dose by flow cytometric analysis relative to control; format: functional; set-up: scale not given: the % may be the effect or the level left; how it was run: as §3

Chain of Voltage-gated inwardly rectifying potassium channel KCNH2 (Q12809 whole entry): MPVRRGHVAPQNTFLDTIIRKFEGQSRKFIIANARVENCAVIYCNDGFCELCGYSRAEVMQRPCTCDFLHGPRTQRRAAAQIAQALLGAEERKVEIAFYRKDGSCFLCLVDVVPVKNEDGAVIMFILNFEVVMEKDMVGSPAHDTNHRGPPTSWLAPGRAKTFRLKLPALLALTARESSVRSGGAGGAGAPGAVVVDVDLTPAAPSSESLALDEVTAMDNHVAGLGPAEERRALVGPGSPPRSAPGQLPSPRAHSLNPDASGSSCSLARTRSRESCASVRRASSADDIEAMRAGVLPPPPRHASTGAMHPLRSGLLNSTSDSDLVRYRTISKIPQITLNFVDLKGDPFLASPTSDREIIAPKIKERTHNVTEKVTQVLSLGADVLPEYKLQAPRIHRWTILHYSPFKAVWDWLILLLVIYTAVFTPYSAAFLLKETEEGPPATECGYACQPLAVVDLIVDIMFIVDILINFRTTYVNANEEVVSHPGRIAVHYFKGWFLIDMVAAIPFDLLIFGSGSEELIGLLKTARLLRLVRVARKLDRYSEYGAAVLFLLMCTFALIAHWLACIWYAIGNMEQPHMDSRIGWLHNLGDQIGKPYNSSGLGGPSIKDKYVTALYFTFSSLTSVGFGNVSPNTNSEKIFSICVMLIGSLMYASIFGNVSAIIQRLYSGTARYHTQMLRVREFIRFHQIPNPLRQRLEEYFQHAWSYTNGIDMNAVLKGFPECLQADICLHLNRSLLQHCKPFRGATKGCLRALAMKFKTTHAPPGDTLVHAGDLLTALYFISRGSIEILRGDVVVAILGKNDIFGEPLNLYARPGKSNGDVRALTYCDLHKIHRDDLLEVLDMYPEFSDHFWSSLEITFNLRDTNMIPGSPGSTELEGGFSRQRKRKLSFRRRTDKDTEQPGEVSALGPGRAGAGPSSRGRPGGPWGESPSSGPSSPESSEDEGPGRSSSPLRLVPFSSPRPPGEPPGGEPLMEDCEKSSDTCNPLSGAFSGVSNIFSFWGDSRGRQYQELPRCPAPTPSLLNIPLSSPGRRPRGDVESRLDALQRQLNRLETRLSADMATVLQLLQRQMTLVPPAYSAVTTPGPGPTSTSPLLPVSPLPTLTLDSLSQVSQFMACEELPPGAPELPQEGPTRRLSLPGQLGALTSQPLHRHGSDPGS

SMILES	Stability [1]	IC50 [4]	Stability [5]	Stability [15]	IC50 [21]	other results
CS(=O)(=O)c1ccc(-c2cnn3ccc(-c4cccc(S(C)(=O)=O)c4)cc23)cc1	Stable	8 nM	Stable	Stable		concentration at 4 h [2]: 486 nM; bioavailability [3]: 1%; IC50 [6]: > 33000 nM; clearance [7]: 13.9 mL/min/kg; concentration at 24 h [8]: 290 nM; MSD [9]: 4 days; selectivity ratio [10]: > 1000; IC50 [11]: 6.6 nM; half-life [12]: 2.6 h; concentration at 1 h [13]: 7600 nM; half-life [14]: 4.1 h; Vd [16]: 4.8 L/kg; selectivity ratio [17]: > 1000; Activity [18]: 60%; selectivity ratio [19]: > 1000; selectivity ratio [20]: > 1000
CS(=O)(=O)c1ccc(-c2cnc3ccc(-c4cccc(S(C)(=O)=O)c4)cn23)cc1	Stable	150 nM	Stable	Stable	113 nM	IC50 [6]: 4800 nM
CS(=O)(=O)c1ccc(-c2nnc3ccc(-c4cccc(S(C)(=O)=O)c4)cn23)cc1		> 1000 nM			> 1000 nM	
CS(=O)(=O)c1ccc(-c2nnc3ccc(-c4cccc(S(C)(=O)=O)c4)nn23)cc1		> 2340 nM				
CS(=O)(=O)c1ccc(-c2cnn3c2NC(c2cccc(C(F)(F)F)c2)CC3)cc1 (stereo unspecified)		< 100 nM				
CS(=O)(=O)c1ccc(-c2cnc3ncc(-c4cccc(S(C)(=O)=O)c4)cn23)cc1		> 1000 nM			> 1000 nM	
CS(=O)(=O)c1ccc(-c2cnn3ccc(-c4cccc(C(F)(F)F)c4)cc23)cc1	Stable	98 nM	Stable	Stable		
CS(=O)(=O)c1ccc(-c2cnc3cnc(-c4cccc(S(C)(=O)=O)c4)cn23)cc1	Stable	877 nM	Stable	Stable		solubility [22]: soluble
CS(=O)(=O)c1ccc(-c2cnc3ccc(-c4cccc(S(=O)(=O)C5CC5)c4)nn23)cc1	Stable		Stable	Stable		
CS(=O)(=O)c1ccc(-c2cnc3ccc(-c4cccc(C(F)(F)F)c4)nn23)cc1	Stable	60 nM	Stable	Stable	46 nM	Activity [23]: Active; MSD [9]: >30 days; MSD [24]: 7 days; Activity [25]: <40%; MSD [26]: 4 days; Activity [27]: 70%; Activity [18]: 99.8%
C[S+]([O-])c1ccc(-c2cnc3ccc(-c4cccc(S(=O)(=O)C5CC5)c4)nn23)cc1 (stereo unspecified)	Stable		Stable	Stable		Activity [23]: Active; MSD [9]: >30 days; MSD [24]: 8 days; Activity [25]: 98%; MSD [26]: 7 days; Activity [27]: 99.6%; Activity [18]: 99.8%
